Assay results from different studies.
Target: STE20-like serine/threonine-protein kinase (SLK, Homo sapiens, UniProt Q9H2G2)

| Structure (SMILES) | assay | setting | remaining binding [%] |
| --- | --- | --- | --- |
| C=CC(=O)N1CCC(C(=O)NCC(=O)N2CCN(c3nc(-c4cnc(N)nc4C(F)F)nc(N4CCOCC4)n3)CC2)CC1 | binding, competition with immobilised ligand | 1 µM | 80 |
| Cc1nc(N2CC[C@@H](O)C2)ncc1-c1cc(C(F)(F)F)cc2[nH]ncc12 | binding, competition with immobilised ligand | 1 µM | 98 |
| CN(c1nccc(-c2cnn3ncccc23)n1)C1CC1 | binding | 1 µM | 100 |
| Cc1c(NC(=O)c2cc(C(N)=O)nc3cc(F)ccc23)c(C(F)(F)F)nn1Cc1ccc(C(C)(C)C)cc1 | cell-free assay, competition with immobilised ligand | 1 µM | 100 |
| CN(C)c1nccc(-c2cnn3ncccc23)n1 | binding | 1 µM | 100 |
| O=C(O)[C@H]1[C@H](Cn2nnc3ccccc3c2=O)CC[C@@H]1C(=O)c1ccc(OCCC2CCOCC2)cc1 | cell-free assay, competition with immobilised ligand | 1 µM | 96 |
| COc1cnc(Nc2cccc(S(N)(=O)=O)c2)nc1N1CCN(c2ccccc2)CC1 | binding, competition with immobilised ligand | 1 µM | 99 |
| O=C(c1ccc(Nc2ncc(Cl)c(-c3cc4ccccc4s3)n2)cc1)N1CCC(N2CCCC2)CC1 | binding, competition with immobilised ligand | 1 µM | 1.7 |
| Cc1nc(Cc2cccc(C(F)(F)F)c2)sc1-c1ccc(C(N)=O)nc1 | cell-free assay, competition with immobilised ligand | 1 µM | 100 |
| N[C@H]1CCN(c2nccc(-c3cnn4ncccc34)n2)C1 | binding | 1 µM | 86 |
| C[C@@]1(Cc2ccc(C#N)cc2)C(=O)N(c2cc(Cl)cc(Cl)c2)c2ncc(C(=O)NC3(c4nc(C5CCC5)no4)CC3)n21 | cell-free assay, competition with immobilised ligand | 1 µM | 100 |
| CN(C)c1nccc(-c2cnc3ncccn23)n1 | binding | 1 µM | 100 |
| Cc1cnc(Nc2ccc(C(=O)N3CCC(N4CCCC4)CC3)cc2)nc1-c1cc2ccccc2s1 | binding, competition with immobilised ligand | 1 µM | 0.4 |
| CNC(=O)[C@@H]1CC[C@@H](n2c(-c3ccc4cnccc4c3)nc3ccc(C(=O)NCc4cccc(C(N)=O)c4)cc32)C1 | binding, competition with immobilised ligand | 1 µM | 95 |
| O=C(Nc1c[nH]nc1C(=O)NC1CCNCC1)c1cc(F)cc(F)c1 | binding, competition with immobilised ligand | 1 µM | 100 |
| c1cnn2ncc(-c3ccnc(N4CCC45COC5)n3)c2c1 | binding | 1 µM | 100 |
| c1ccc(N2CCN(Cc3nc4ccccc4[nH]3)CC2)nc1 | binding, competition with immobilised ligand | 1 µM | 93 |
| CCN1CCN(Cc2ccc(C(=O)Nc3ccc(C)c(Oc4ccc5c(c4)CC(=O)N5)c3)cc2C(F)(F)F)CC1 | binding, competition with immobilised ligand | 1 µM | 76 |
| C[C@@H]1CCN(c2nccc(-c3cnn4ncccc34)n2)C1 | binding | 1 µM | 87 |
| O=C(NCCCN1CCOCC1)c1ccc(Nc2ncc(Cl)c(-c3ccc(Cl)s3)n2)cc1 | binding, competition with immobilised ligand | 1 µM | 8 |
| C[C@@H](c1ccc(-n2cnc3c(N)ncnc32)cc1)N1CCc2nn(C)c(Cc3ccccc3)c2C1=O | binding, competition with immobilised ligand | 0.1 µM | 100 |
